A short description of data set [1]: Ratio of the amount in brain as a percent of that present in liver at 5 min is expressed as Brain penetration index (BPI). It counts as functional. In outline: (§1)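 Male Balb-c mice (20 ± 2 g) received ¹⁴C-labeled lipid (label on the GABA portion) sc, as diacetate salt or free amine, in 15% propylene glycol in water. Killed at 5 min; brain and liver weighed and homogenized in SDS/EDTA phosphate buffer (pH 7.6), then scintillation counted. nmol/g computed from total radioactivity. BPI = ([brain]/[liver]) × 100. Mean ± SD of three, or two, measurements.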

A short description of data set [2]: Partition coefficient in octanol/water system was determined. It counts as physicochemical.
The test system of data set [3] is Mus musculus. Description: Tested for the quanitity of [14C]-labeled (radioactivity) compound taken up into the brain following subcutaneous injection at a 100 mg/kg. It counts as functional.
The nature of data set [4]: Brain-uptake index (BUI) was determined for the compound in rat. It counts as functional. The method, boiled down:
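Rat carotid bolus: male Sprague-Dawley rats (200-300 g) under deep Nembutal anesthesia received a 0.15-mL bolus of ³H2O plus ¹⁴C-labeled compound in 0.01 M HEPES (pH 7.4) into the right carotid artery. Decapitated 5 s later; ipsilateral forebrain homogenized in SDS/urea/EDTA/phosphate buffer (pH 7.4). Duplicate aliquots counted by scintillation, corrected for quench and spillover. BUI = (¹⁴C/³H cpm) brain / (¹⁴C/³H cpm) injectate. Values uncorrected.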

For data set [5], the system named is Mus musculus. The experiment in a line: Tested for the quanitity of [14C]-labeled (radioactivity) compound taken up into the liver following subcutaneous injection at a 100 mg/kg. It counts as functional.
Data set [6] has as its system Mus musculus. Description: Percentage decrease in general motor activity with respect to vehicle-injected control in mice at a dose of 30 mg/kg after ip administration. It counts as functional. Conditions: route intraperitoneal.
Data set [7] can be described thus: Partition coefficient in octanol/water system was determined using [14C]-labeled compounds. It counts as physicochemical.
Data set [8] has as its system Mus musculus. The experiment in a line: Tested for the quanitity of [14C]-labeled (radioactivity) compound taken up into the liver following subcutaneous injection. The data set is classed as functional.
Data set [9] concerns Mus musculus. Description: Tested for the quanitity of [14C]-labeled (radioactivity) compound taken up into the brain following subcutaneous injection. It counts as functional.
In data set [10] the test system is Mus musculus. Description: Tested for the quanitity of [14C]-labeled (radioactivity) compound taken up into the liver following subcutaneous injection t a 54 mg/kg. It counts as functional. The method, boiled down:
as §1

Data set [11] has as its system Mus musculus. Description: Tested for the quanitity of [14C]-labeled (radioactivity) compound taken up into the brain following subcutaneous injection at a 54 mg/kg. The data set is classed as functional. In outline: as §1
Data set [12] concerns Mus musculus. The experiment in a line: Tested for the quanitity of [14C]-labeled (radioactivity) compound taken up into the brain following subcutaneous injection at a 44 mg/kg. The data set is classed as functional. In outline:
as §1

Data set [13] has as its system Mus musculus. Description: Tested for the quanitity of [14C]-labeled (radioactivity) compound taken up into the liver following subcutaneous injection at a 44 mg/kg. The data set is classed as functional. In outline: as §1
Data set [14] deals with Mus musculus. The experiment in a line: Tested for the quanitity of [14C]-labeled (radioactivity) compound taken up into the liver following subcutaneous injection at a 40 mg/kg. It counts as functional. The method, boiled down: as §1
In data set [15] the test system is Mus musculus. Description: Tested for the quanitity of [14C]-labeled (radioactivity) compound taken up into the brain following subcutaneous injection at a 40 mg/kg. It counts as functional. In outline: as §1
For data set [16], the system named is Mus musculus. The experiment in a line: Tested for the quanitity of [14C]-labeled (radioactivity) compound taken up into the brain following subcutaneous injection at a 36 mg/kg. The data set is classed as functional. In outline: as §1
Data set [17] has as its system Mus musculus. Description: Tested for the quanitity of [14C]-labeled (radioactivity) compound taken up into the liver following subcutaneous injection at a 36 mg/kg. It counts as functional. In outline: as §1
The subject of data set [18] is Mus musculus. Description: Tested for the quanitity of [14C]-labeled (radioactivity) compound taken up into the brain following subcutaneous injection at a 41 mg/kg. It counts as functional. In outline: as §1
Data set [19] has as its system Mus musculus. Description: Tested for the quanitity of [14C]-labeled (radioactivity) compound taken up into the liver following subcutaneous injection at a 41 mg/kg. It counts as functional. In outline: as §1

Molecules are shown by their SMILES.

With `CC/C=C/C/C=C/C/C=C/CCCCCCCC(=O)OCC(COC(=O)CCCN)OC(=O)CCCN` (stereo in doubt), the BPI in data set [1] is reported as 75%. The K in data set [2] worked out at 2.13. Moreover, the Activity with Mus musculus [3] turned out to be 2.81 nM/g; in the data set on Mus musculus [5], 3.79 nM/g. The compound also registered a BUI in data set [4] of 31.5.

In turn, `NCCCC(=O)O` [GAMMA-AMINOBUTYRIC ACID] gave a Decrease in the data set with Mus musculus [6] of 62.1%. The compound also came in with a K in [7] of 0.004. In data set [1], the BPI is given as 0.96%. In addition, the Activity with Mus musculus [8] is 4.2 nM/g; in the data set on Mus musculus [9] it was 0.041 nM/g. The same compound came in with a BUI in [4] of 2.

In the data set with Mus musculus [6], `CCCCC/C=C/C/C=C/CCCCCCCC(=O)OCC(COC(=O)CCCN)OC(=O)CCCN` (stereo in doubt; 3c) yielded a Decrease of 89.3%. For the same compound, the Activity in the data set with Mus musculus [10] came out at 9.19 nM/g; with Mus musculus [11], 1.32 nM/g. In addition, the BPI in [1] worked out at 14%.

`CCCCCCCCCCCCCCCCCC(=O)OCC(COC(=O)CCCN)OC(=O)CCCN` (stereo unspecified): the Decrease in the data set on Mus musculus [6] came to 62.1%. For the same compound, in data set [7], the K came out at 8.6. For the same compound, the BPI in data set [1] amounted to 28%. The Activity stood at 1.89 nM/g in the data set on Mus musculus [12] and 6.92 nM/g in the data set with Mus musculus [13]. This compound gave a BUI in data set [4] of 45.1.

`CC/C=C/C/C=C/C/C=C/CCCCCCCC(=O)OCC(COC(=O)CCCN)OC(=O)CCCN` (stereo in doubt; 3d): the Decrease in the data set with Mus musculus [6] is 82.6%. In addition, the BPI in data set [1] worked out at 15%. Besides, the Activity with Mus musculus [14] is 7.86 nM/g; with Mus musculus [15], 1.07 nM/g.

For `CCCCCCCC/C=C/CCCCCCCC(=O)OCC(COC(=O)CCCN)OC(=O)CCCN` (stereo unspecified), in the data set with Mus musculus [6], the Decrease is reported as 74%. In data set [7], this compound had a K of 6. In addition, the BPI in data set [1] is recorded as 17%. The Activity in the data set with Mus musculus [16] came to 1.07 nM/g; with Mus musculus [17] it was 6.32 nM/g. The BUI in [4] is listed as 53.2.

In the case of `CCCCC/C=C/C/C=C/CCCCCCCC(=O)OCC(COC(=O)CCCN)OC(=O)CCCN` (stereo in doubt; 3c (L2G2)), the Activity in the data set on Mus musculus [18] worked out at 7.74 nM/g; with Mus musculus [19], 8 nM/g. Moreover, in data set [1], the BPI amounted to 97%. Moreover, the K in data set [2] is 4.2. Also, the BUI in data set [4] is recorded as 25.9.
